Measurements published in ChEMBL document CHEMBL3779840, “Discovery of 2-((3-Amino-4-methylphenyl)amino)-N-(2-methyl-5-(3-(trifluoromethyl)benzamido)phenyl)-4-(methylamino)pyrimidine-5-carboxamide (CHMFL-ABL-053) as a Potent, Selective, and Orally Available BCR-ABL/SRC/p38 Kinase Inhibitor for Chronic Myeloid Leukemia” (J Med Chem, 2016).
Active and inactive are the calls of the source. The rule behind the calls is not given here.

Key:
K562 [1] = assay: Antitumor activity against human K562 cells xenografted in nu/nu mouse assessed as tumor growth inhibition at 50 mg/kg/day, qd administered through oral gavage measured after 16 days; format: functional; conditions: 384 h, read-out: TGI
How it was run: (§1)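 Female nu/nu mice bore established K562 xenografts and received daily oral dosing at 25.0 or 50.0 mg/kg/d, or vehicle, starting when tumors reached 200 to 400 mm3, for 16 days. Groups had 5 animals; data are mean ± SEM. Tumor size and body weight were normalized to initial values, and final tumor weight was recorded. Tumor tissue was stained with HE, Ki-67 and TUNEL.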

K562 [2] = assay: Antiproliferative activity against human K562 cells xenografted in nu/nu mouse at 25 and 50 mg/kg/day, qd administered through oral gavage measured after 16 days by hematoxylin/eosin staining-based assay; format: functional, organism-based; how it was run: as §1
[3] = system: Bcr/Abl fusion protein (Homo sapiens), P00519+P11274 [F317L]; conditions: BaF3
[4] = Apparent volume of distribution in Sprague-Dawley rat at 1 mg/kg, iv; format: ADME, organism-based; conditions: in vivo, read-out: Vd(app)
Mus musculus = assay: Toxicity in nu/nu mouse xenografted with K562 cells assessed as decrease in body weight at 25 and 50 mg/kg/day, qd administered through oral gavage for 16 days measured every day during compound dosing; format: organism-based; conditions: in vivo, 384 h
How it was run: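 Female nu/nu mice carrying established K562 xenografts received oral treatment once daily at 25.0 or 50.0 mg/kg/d, or vehicle, starting when tumours reached 200 to 400 mm3. There were 5 animals per group and dosing lasted 16 days. Body weight was expressed relative to initial weight (set as 100%), and mortality was recorded. Data are given as mean ± SEM.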

[5] = Antiproliferative activity against human KU812 cells assessed as cell viability after 72 hrs by CellTiter-Glo or CCK-8 assay; format: functional; conditions: KU812, 72 h
[6] = Tmax in Sprague-Dawley rat at 10 mg/kg, po; format: ADME, organism-based; conditions: in vivo
[7] = system: Bcr/Abl fusion protein (Homo sapiens), P00519+P11274 [M351T]; conditions: BaF3
[8] = target: T1, Bcr/Abl fusion protein (Homo sapiens) (UniProt P00519+P11274); assay: Inhibition of BCR/ABL in human K562 cells assessed as downregulation of CrkL phosphorylation at […] site after 1 hr by immunoblotting method; format: cell-based
How it was run: (§2)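 KU812, K562 and MEG-01 cells were exposed to compound at the indicated concentrations for 1 h. Whole-cell lysates were then analysed by Western blot for phosphorylated signaling proteins.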

[9] = target: T1, Bcr/Abl fusion protein (Homo sapiens); assay: Inhibition of BCR/ABL autophosphorylation at Y245 site in human MEG01 cells at 300 nM after 1 hr by immunoblotting method; format: cell-based; conditions: MEG-01; how it was run: as §2
[10] = AUC(0 to infinity) in Sprague-Dawley rat at 1 mg/kg, iv; format: ADME, organism-based; set-up: dose 1 mg/kg, route intravenous, time infinity; conditions: in vivo
BaF3 [11] = conditions: Homo sapiens
[12] = target: T2, Proto-oncogene tyrosine-protein kinase Src (Homo sapiens, UniProt P12931); assay: Inhibition of partial length human wild type SRC expressed in bacterial expression system assessed as residual activity at 1 uM relative to control
[13] = target: Ephrin type-A receptor 8 (Homo sapiens) (UniProt P29322); assay: Inhibition of partial length human wild type EPHA8 expressed in bacterial expression system assessed as residual activity at 1 uM relative to control
BaF3 [14] = conditions: Homo sapiens; remark: listed apart in the source
[15] = target: T3, Discoidin domain-containing receptor 2 (Homo sapiens) (UniProt Q16832); conditions: BaF3
T3 sequence (whole entry): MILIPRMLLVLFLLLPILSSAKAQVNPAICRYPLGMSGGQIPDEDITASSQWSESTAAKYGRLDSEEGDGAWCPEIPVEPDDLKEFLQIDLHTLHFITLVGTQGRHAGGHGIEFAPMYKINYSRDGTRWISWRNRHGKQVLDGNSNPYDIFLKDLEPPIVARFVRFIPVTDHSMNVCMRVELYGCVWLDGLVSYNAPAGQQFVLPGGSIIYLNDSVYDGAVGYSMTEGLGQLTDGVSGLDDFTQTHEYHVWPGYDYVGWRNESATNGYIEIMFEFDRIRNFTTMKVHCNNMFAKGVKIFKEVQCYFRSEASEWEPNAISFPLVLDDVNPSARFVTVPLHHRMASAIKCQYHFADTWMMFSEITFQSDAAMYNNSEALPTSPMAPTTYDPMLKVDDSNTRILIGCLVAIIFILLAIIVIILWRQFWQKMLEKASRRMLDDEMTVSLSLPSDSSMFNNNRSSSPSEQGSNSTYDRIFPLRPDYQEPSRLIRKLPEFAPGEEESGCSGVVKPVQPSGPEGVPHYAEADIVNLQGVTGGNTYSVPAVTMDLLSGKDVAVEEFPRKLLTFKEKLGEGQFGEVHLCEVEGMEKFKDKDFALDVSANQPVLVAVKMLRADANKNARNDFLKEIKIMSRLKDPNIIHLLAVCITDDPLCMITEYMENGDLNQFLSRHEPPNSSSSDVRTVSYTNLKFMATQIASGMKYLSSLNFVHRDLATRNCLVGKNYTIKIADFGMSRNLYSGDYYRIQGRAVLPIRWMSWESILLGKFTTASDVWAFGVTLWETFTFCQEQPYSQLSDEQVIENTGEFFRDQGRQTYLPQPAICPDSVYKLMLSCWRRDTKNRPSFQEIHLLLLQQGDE

[16] = AUC(0 to t) in Sprague-Dawley rat at 1 mg/kg, iv; format: ADME, organism-based; conditions: in vivo
[17] = Half life in Sprague-Dawley rat at 10 mg/kg, po; format: ADME, organism-based; conditions: in vivo
[18] = Cmax in Sprague-Dawley rat at 1 mg/kg, iv; format: ADME, organism-based; set-up: dose 1 mg/kg, route intravenous; conditions: in vivo
[19] = Mean residence time (0 to infinity) in Sprague-Dawley rat at 1 mg/kg, iv; format: ADME, organism-based; conditions: in vivo
MEG-01 = assay: Induction of cell cycle arrest in human MEG01 cells assessed as accumulation at G0/G1-phase after 12 hrs by propidium iodide/RNase staining based flow cytometry; format: functional
[20] = target: T2, Proto-oncogene tyrosine-protein kinase Src; conditions: BaF3
[21] = target: T1, Bcr/Abl fusion protein (Homo sapiens); assay: Inhibition of BCR/ABL in human KU812 cells assessed as downregulation of ERK phosphorylation at Thr202/Tyr204 site after 1 hr by immunoblotting method; format: cell-based; how it was run: as §2
K562 [22] = assay: Antitumor activity against human K562 cells xenografted in nu/nu mouse assessed as reduction in tumor growth administered through oral gavage after 16 days of continuous administration; format: functional; how it was run: as §1
[23] = target: Mitogen-activated protein kinase 14 (Homo sapiens, UniProt Q16539); assay: Inhibition of full length human wild type p38-alpha expressed in bacterial expression system assessed as residual activity at 1 uM relative to control
[24] = target: Tyrosine-protein kinase Blk (Homo sapiens) (UniProt P51451); assay: Inhibition of partial length human wild type BLK expressed in bacterial expression system assessed as residual activity at 1 uM relative to control
Sequence of Tyrosine-protein kinase Blk (Homo sapiens) (P51451 2-505 limits assumed): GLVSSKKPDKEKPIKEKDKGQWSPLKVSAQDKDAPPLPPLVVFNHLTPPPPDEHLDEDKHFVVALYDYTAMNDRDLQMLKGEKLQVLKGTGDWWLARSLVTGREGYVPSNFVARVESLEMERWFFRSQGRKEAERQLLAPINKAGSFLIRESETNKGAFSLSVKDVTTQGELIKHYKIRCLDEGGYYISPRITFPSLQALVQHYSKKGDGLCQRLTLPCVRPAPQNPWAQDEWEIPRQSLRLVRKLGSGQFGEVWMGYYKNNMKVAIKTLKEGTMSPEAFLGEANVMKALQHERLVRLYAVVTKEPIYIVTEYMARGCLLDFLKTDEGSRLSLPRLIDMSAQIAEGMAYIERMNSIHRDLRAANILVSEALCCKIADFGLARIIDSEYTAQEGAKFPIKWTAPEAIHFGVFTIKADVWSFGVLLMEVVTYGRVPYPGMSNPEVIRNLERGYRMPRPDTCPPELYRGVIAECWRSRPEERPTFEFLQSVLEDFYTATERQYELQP

T1 sequence (P00519 whole entry, looked up, the tested form may be a part): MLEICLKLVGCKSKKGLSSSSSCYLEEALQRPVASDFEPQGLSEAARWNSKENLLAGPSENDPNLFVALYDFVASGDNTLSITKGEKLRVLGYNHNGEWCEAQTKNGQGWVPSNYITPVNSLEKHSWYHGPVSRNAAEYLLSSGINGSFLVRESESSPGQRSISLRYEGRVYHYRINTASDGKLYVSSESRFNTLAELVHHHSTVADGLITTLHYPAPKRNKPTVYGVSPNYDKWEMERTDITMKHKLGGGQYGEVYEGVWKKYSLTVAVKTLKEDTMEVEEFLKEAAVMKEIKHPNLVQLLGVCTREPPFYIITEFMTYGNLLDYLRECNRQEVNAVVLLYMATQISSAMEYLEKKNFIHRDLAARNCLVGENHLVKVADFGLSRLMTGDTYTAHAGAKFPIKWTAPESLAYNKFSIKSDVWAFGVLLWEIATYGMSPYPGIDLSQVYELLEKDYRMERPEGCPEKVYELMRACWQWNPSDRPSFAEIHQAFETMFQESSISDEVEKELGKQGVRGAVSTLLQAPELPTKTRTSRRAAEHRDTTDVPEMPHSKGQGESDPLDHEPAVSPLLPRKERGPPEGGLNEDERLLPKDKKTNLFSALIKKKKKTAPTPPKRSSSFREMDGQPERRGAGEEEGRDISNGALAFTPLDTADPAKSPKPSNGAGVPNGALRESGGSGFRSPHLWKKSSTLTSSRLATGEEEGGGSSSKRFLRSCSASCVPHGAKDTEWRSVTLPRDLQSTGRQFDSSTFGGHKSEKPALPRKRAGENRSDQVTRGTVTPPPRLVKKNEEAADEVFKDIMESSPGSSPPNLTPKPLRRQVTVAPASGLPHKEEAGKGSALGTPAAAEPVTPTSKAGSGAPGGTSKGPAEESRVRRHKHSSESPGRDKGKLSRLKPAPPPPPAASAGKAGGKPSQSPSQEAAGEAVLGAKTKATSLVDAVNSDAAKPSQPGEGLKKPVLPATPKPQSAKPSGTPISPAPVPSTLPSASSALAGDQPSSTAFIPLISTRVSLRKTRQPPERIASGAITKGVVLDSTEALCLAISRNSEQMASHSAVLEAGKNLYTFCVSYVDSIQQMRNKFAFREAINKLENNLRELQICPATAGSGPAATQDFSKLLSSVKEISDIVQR
T1 sequence (P11274 whole entry, looked up, the tested form may be a part): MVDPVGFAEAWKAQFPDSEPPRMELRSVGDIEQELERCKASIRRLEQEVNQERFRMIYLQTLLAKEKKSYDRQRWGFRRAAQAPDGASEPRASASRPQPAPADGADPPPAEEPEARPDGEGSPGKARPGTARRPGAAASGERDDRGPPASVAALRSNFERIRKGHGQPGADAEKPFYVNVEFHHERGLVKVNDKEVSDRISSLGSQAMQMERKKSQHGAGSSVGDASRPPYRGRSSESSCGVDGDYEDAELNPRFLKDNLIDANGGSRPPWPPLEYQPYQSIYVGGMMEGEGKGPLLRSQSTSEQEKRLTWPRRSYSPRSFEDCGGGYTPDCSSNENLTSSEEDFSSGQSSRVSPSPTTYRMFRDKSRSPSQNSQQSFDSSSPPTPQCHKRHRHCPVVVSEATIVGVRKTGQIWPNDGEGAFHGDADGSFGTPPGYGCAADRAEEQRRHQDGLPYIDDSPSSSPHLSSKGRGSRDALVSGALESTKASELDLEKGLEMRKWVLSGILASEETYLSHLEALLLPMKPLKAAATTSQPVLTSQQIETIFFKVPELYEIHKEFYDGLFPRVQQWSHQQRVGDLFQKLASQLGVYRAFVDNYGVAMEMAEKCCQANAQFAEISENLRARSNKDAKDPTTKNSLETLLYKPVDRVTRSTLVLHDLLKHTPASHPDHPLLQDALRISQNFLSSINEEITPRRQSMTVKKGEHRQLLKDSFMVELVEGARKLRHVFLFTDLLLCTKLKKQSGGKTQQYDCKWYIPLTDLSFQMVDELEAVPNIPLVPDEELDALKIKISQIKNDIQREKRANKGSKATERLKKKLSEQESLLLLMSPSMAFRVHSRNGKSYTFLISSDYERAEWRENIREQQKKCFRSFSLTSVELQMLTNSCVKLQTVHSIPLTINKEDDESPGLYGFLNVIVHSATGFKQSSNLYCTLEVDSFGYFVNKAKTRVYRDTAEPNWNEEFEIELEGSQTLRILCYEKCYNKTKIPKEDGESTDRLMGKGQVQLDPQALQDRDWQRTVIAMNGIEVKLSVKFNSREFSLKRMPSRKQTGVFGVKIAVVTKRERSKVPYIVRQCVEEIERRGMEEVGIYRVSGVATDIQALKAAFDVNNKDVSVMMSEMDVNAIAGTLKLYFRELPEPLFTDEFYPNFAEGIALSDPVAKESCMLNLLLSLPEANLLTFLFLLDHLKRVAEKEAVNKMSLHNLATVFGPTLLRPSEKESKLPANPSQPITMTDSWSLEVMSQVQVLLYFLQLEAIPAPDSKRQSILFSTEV
T2 sequence (P12931 2-536 limits assumed): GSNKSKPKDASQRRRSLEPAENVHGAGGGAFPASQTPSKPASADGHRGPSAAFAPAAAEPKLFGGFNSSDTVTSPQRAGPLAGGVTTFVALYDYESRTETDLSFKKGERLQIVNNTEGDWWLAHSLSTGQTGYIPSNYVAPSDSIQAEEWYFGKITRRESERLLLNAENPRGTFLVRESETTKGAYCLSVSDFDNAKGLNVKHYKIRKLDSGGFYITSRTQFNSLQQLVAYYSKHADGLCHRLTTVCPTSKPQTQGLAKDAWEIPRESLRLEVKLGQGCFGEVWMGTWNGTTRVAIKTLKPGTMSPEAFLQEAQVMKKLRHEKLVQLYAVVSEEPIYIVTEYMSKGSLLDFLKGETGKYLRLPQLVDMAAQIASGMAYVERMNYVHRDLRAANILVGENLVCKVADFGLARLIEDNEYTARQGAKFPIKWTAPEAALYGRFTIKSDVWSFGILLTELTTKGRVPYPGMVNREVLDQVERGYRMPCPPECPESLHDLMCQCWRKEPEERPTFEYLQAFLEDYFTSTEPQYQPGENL
Sequence of Ephrin type-A receptor 8 (Homo sapiens) (P29322 whole entry): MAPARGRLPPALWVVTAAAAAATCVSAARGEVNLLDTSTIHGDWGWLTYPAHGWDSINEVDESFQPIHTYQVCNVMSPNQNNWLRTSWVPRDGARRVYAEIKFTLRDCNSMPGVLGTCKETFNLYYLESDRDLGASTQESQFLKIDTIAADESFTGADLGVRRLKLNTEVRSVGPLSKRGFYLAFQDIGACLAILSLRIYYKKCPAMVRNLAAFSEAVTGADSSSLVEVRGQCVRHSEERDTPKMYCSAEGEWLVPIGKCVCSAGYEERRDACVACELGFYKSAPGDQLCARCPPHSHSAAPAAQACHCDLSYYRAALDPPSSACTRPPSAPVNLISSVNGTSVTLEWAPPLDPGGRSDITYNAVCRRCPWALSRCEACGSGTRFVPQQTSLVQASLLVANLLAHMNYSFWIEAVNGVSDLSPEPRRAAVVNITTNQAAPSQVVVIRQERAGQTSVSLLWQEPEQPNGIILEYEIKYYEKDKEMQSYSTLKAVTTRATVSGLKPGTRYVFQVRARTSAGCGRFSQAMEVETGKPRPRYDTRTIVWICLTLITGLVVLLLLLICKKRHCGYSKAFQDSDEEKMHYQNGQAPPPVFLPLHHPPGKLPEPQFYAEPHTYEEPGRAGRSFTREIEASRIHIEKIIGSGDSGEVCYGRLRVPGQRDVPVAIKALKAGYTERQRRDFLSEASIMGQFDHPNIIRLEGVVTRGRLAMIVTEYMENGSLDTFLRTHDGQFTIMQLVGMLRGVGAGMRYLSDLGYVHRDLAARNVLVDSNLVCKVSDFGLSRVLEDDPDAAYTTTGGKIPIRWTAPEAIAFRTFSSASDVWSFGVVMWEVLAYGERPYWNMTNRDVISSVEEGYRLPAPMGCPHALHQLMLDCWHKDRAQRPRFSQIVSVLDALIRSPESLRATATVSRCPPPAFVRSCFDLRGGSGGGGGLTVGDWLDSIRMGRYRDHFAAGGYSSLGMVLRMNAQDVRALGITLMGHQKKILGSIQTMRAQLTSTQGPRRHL
Sequence of Mitogen-activated protein kinase 14 (Q16539 whole entry): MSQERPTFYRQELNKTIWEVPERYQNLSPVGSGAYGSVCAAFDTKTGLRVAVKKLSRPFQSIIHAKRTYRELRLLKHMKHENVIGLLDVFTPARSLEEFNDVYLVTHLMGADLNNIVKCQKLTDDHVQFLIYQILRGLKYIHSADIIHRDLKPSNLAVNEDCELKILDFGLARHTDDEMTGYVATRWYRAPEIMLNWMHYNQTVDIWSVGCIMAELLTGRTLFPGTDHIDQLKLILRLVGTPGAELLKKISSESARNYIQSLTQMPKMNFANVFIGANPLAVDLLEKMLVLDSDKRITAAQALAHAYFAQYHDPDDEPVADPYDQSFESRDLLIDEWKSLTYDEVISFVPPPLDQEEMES

For CNc1nc(Nc2ccc(C)c(N)c2)ncc1C(=O)Nc1cc(NC(=O)c2cccc(C(F)(F)F)c2)ccc1C, the inhibition in vivo at 50 mg/kg/day (K562 [1]) was 48.3%, the Activity (K562 [2]) was “Active” and the GI50 [3] was 45 nM. For the same compound, the Vd [4] was 6.03 L/kg, the Activity (Mus musculus) was “Non-toxic” and the GI50 [5] was 25 nM. For the same compound, the Tmax [6] was 1 h, the GI50 [7] was 45 nM and the inhibition [8] was “Dose-dependent effect”. For the same compound, the inhibition [9] was “Active”, the AUC(0-inf) [10] was 721 ng·h/mL and the GI50 (BaF3 [11]) was 9250 nM. For the same compound, the Activity [12] was 0.5%, the Activity [13] was 0.8% and the GI50 (BaF3 [14]) was 313 nM. For the same compound, the GI50 [15] was > 10000 nM, the AUC(0-t) [16] was 636 ng·h/mL and the half-life [17] was 4.33 h. For the same compound, the Cmax [18] was 2400 ng/mL, the MRT inf [19] was 3.1 h and the Activity (MEG-01) was “Dose-dependent effect”. For the same compound, the GI50 [20] was 200 nM, the inhibition [21] was “Dose-dependent effect” and the TGI (K562 [22]) was “Dose-dependent effect”. The Activity [23] was 0% and the Activity [24] was 0.55%.
